ABCG2 inh: ABCG2 efflux pump inhibitors, primary screen, multiplex with ABCB1, IgMXP3 cells, flow cytometry; Broad substrate specificity ATP-binding cassette transporter ABCG2 (Homo sapiens), Q9UNQ0; JC-1 efflux; inhibition, % at 6.6 µM; 0.1% of 190,000 active;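 active means inhibition above 80%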
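System: two drug-resistant human cell lines, ABCG2 and ABCB1; controls: nicardipine high and DMSO low controls; times: 10 min exposure at 25 °C with rotation, no wash; detection: flow cytometry of retained JC-1 fluorescence; read-out basis: percent efflux inhibition, scaled nicardipine 100% to DMSO 0%; doses: one concentration, 6.6 µM final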
DTT redox prof: compounds producing H2O2 with reducing agent – biochemical, NIH compound library profiling, artefact control for MLSCN library redox annotation, primary screen; DTT-dependent redox cycling H2O2, phenol red/HRP absorbance; 100% = 100 µM peroxide control, 0% = buffer; activation, % at 10 µM; 0.03% of 200,000 active;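 active means activation of at least 50% relative to the plate's high and low controls in the primary single-dose screen; inactive means activation below 50%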;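 further: compound incubated with DTT at 0.8 mM final as the reducing agent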
FLuc act counter: FLuc activators, initial screening, artefact control for FLuc-dependent activation tests, biochemical, ATPlite luminescence; activation factor at 10 µM; ATPlite luciferase biochemical, 10 min; 0 = ATP-free wells, 1 = DMSO control; 200,000 tested, under 10 active;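 active means luciferase activation factor, scaled between plate controls, of at least 2 with compound at 10 µM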
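test system = cell-free luciferase reagent | medium = PBS as buffer for the ATP substrate | dosing = test compounds dosed from 2 mM stocks in 100% DMSO | incubation = 10 min at ambient temperature | detection = luminescence measurement of luciferase light output | benchmarks = low control with PBS replacing ATP, high control enzyme plus ATP without compound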
FLuc inh counter: firefly luciferase enzyme inhibitors, primary screen, artefact control for luciferase-based inhibitor screens, biochemical, luminescence, ATPLite; Luciferin 4-monooxygenase (Photinus pyralis), P08659; 10 min; inhibition, % at 10 µM; 1.5% of 200,000 active;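 active means inhibition above about 50% when tested at 10 µM, limit read from the data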
Measles CPE: compounds protecting cells from measles virus cytopathic effect, primary screen, measles RdRp inhibitor project, single point, MLSMR library, absorbance; Measles virus-infected cells, CPE protection; protection (pct of control), % at 4 µM; 1.5% of 140,000 active; AID 841, 2007; in the data active means protection mostly above about 24%, no sharp cut-off; inactive means mostly below about 26%
ABCB1 block: ABCB1 efflux pump inhibitors, primary screen, cell-based, multiplex, flow cytometry, ABCG2 counter-screen | ATP-dependent translocase ABCB1 (Homo sapiens), P08183 | inhibition, % at 6.6 µM | 0.067% of 190,000 active | CCRF-Adr cells, JC-1 efflux; in the data active means inhibition above about 40%;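 further: higher value means more JC-1 retained so stronger ABCB1 efflux block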
Numbers stand for hits; – = inactive; · = no result given. This is a sample that favours compounds with a hit; in the whole collection about 2.7% have one here.

SMILES | ABCG2 inh | DTT redox prof | FLuc act counter | FLuc inh counter | Measles CPE | ABCB1 block
CSc1nc(O)c(/C=C2\C=Nc3ccccc32)[nH]1 | – | – | – | 60.4 | – | –
CON1C(=O)C(=O)N(OC)C2CCCCCC21 (configuration not stated) | – | – | – | – | 45 | –
CCOC(=O)N1CCC(NC(=O)CCCN2C(=O)CSc3ncccc32)CC1 | – | – | – | – | – | –
COc1cc(C(=O)NCc2nnc(SCC(=O)N3CCOCC3)o2)cc(OC)c1OC | – | – | – | – | · | –
Cc1cc(C(=O)COC(=O)c2cccnc2Cl)c(C)n1CC1CCCO1 (configuration not stated) | – | – | – | 96.2 | · | –
COc1nc(OC)nc(Oc2ccc([N+](=O)[O-])cc2Cl)n1 | – | – | – | – | – | –
C/C(=N\NC(=O)c1cc(C)[nH]n1)c1cccs1 | – | – | – | 55.9 | · | –
CCN(CC)S(=O)(=O)c1ccc(-n2cnnn2)c(C)c1 | – | – | – | – | 48 | –
O=C(COC(=O)c1cc([N+](=O)[O-])ccc1NCc1ccccc1Cl)NCC(F)(F)F | – | – | – | – | – | –
Cc1ccc(-c2nc3cc(N)ccc3o2)cc1 | – | – | – | 88.8 | – | –
O=C(Cc1ccc([N+](=O)[O-])cc1)Nc1cccc(C(F)(F)F)c1 | – | – | – | – | 73 | –
Cc1nn(C)cc1CNC(=O)c1cc2n(n1)C(C(F)(F)F)CC(c1cccs1)N2 (configuration not stated) | – | – | – | – | 20.4 | –
O=C(Nc1cccc(NC(=O)c2ccco2)c1)c1ccc2c(c1)OCCO2 | – | – | – | – | · | –
O=C(c1ccco1)N1CCc2ccccc21 | – | – | – | – | · | –
O=[N+]([O-])c1ccccc1Oc1ncccc1[N+](=O)[O-] | – | – | – | – | · | –
CC(C)c1ccc2oc(-c3ccc(N)cc3)nc2c1 | – | – | – | 88.5 | – | –
COc1cccc(C=Nc2ccc(C)c(F)c2)c1O | – | – | – | – | – | –
Cc1cc(C)cc(COn2ccnc2)c1 | – | – | – | – | – | –
COC(=O)c1c(C)[nH]c(C(=O)/C=C/c2ccccc2)c1C | – | – | – | 58.2 | – | –
COc1ccc(CNC(=O)C2CC(c3ccccc3[N+](=O)[O-])=NO2)cc1 (configuration not stated) | – | – | – | – | 35.8 | –
CS(=O)(=O)NCCOc1ccc(S(=O)(=O)NCCOc2ccccc2)cc1 | – | – | – | – | · | –
Cc1ccc(NC(=S)c2nc3ccccc3[nH]2)c(C)c1 | – | – | – | 85 | – | –
COCCN1C(=O)/C(=C/c2ccc(N3CCCC3)cc2C)SC1=S | 90.6 | – | – | – | · | 66.6
CC(=O)NC(CCS(C)(=O)=O)C(=O)Nc1ccc(C)c(F)c1 (configuration not stated) | – | – | – | – | 57.0 | –
O=C(CSc1nnc2sc3ccccc3n12)c1ccco1 | – | – | – | – | – | –
SMILES | ABCG2 inh | DTT redox prof | FLuc act counter | FLuc inh counter | Measles CPE | ABCB1 block
N#C/C(=C\c1ccc([N+](=O)[O-])cc1)c1ccccn1 | – | – | – | – | · | –
COc1cccc(-c2nc(CS(=O)(=O)CC(=O)NCCCOC(C)C)c(C)o2)c1 | – | – | – | – | 40.8 | –
O=C(NCc1ccc(F)cc1)C(C(=O)NCc1ccc(F)cc1)c1ncc(C(F)(F)F)cc1Cl | – | – | – | – | · | –
CC(C)(C)c1ccc(OCC(=O)Nc2ccc3c4c(cccc24)C(=O)NC3=O)cc1 | – | – | – | – | · | –
O=c1[nH][nH]c(C(F)(F)F)c1/C=N/N1CCOCC1 | – | – | – | – | · | –
COc1cc(CNCc2ccccn2)ccc1OCC(=O)NC(C)(C)C | – | – | – | – | 31.1 | –
COc1cc(C(=O)NCC(=O)N/N=C/c2ccc(OC(=O)c3ccco3)cc2)cc(OC)c1OC | – | – | – | – | · | –
COc1ccc2c(c1)Cc1sc(NC(C)=O)nc1-2 | – | – | – | – | 38 | –
COc1nc(-c2ccc(C)cc2)ccc1-c1noc(-c2ccco2)n1 | – | – | – | – | – | –
